Sampled rows, rich in hits. Any-hit rate of the full collection: about 4%.
OX1R antag-1: blocks the human orexin 1 receptor. O43613. CHO/OX1R cells, Fluo-8 calcium fluorescence, orexin A. inhibition, % at 5 µM. actives 0.43% (n = 330,000);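 active = inhibition above its plate's threshold, mean inhibition of all tested compounds on the plate plus 3 SD, cut at about 37% in these data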;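 also: 0% = orexin A challenge wells and 100% = SB-334867-A antagonist wells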
Target sequence (O43613 whole entry, looked up): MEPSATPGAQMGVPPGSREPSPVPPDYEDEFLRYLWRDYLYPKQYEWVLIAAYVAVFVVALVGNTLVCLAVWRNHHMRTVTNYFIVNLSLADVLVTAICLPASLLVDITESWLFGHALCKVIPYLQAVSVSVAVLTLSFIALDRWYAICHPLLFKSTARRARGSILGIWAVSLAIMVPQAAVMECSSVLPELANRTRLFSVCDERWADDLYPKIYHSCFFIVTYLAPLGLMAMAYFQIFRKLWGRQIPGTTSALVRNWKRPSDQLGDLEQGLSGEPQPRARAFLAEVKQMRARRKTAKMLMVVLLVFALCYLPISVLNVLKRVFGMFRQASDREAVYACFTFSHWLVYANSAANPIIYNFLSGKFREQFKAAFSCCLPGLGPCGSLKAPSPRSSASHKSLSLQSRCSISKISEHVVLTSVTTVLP
OX1R antag-2: blocks the human orexin 1 receptor; inhibition, % at 6.6 µM; OX1R-expressing cells, FRET antagonist read-out; actives 1.8% (n = 330,000); AID 485270; O43613; in the data active = inhibition mostly above about 38%, no sharp cut-off; inactive = mostly below about 40%;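 also: 0% = agonist challenge alone and 100% = reference antagonist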
CHO parental Ca: counter-screen: ATP calcium response change in parental CHO cells. parental CHO-K1, ATP-induced calcium, Fluo-8 fluorescence. inhibition, % at 5.6 µM. actives 0.63% (n = 330,000). AID 463079;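 active = inhibition above that plate's mean sample inhibition plus 3 SD, cut at about 26% in these data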;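 also: 0% = ATP-challenged DMSO wells and 100% = DMSO wells without ATP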
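Test system: parental CHO cells; detection: calcium-sensitive Fluo-8 fluorescence; evaluation: percent inhibition of calcium signal; also added: ATP as calcium-mobilizing challenge; repeats: one well per compound; control set: ATP-challenged DMSO wells low, unchallenged DMSO wells high; compound: single nominal dose of 5.6 µM per compound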
TAAR1 agonist: human TAAR1 agonism; CHO RD-HGA16 TAAR1, Fluo-8 calcium fluorescence; vehicle wells 0%, saturating PEA agonist 100%; activation, % at 3 µM; actives 0.99% (n = 360,000); AID 624467;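 active = activation above the mean activation of all test compounds in the run plus 3 SD, cut at about 38% in these data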
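Test system: RD-HGA16 (CHO) cells co-expressing Gα16 and hTAAR1 / Benchmarks: DMSO vehicle as 0%, PEA at EC100 as 100% / Repeats: no replicates (n 1) / Measure: % activation from peak over basal fluorescence ratio, DMSO-to-PEA scaled / Timing: 17-24 h plating, Fluo-8 75 min 37 °C, 30 min RT / Technique: kinetic Fluo-8 calcium fluorescence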
NTR1 agonist: activates human neurotensin receptor 1; NTR1-U2OS beta-arrestin-GFP spot imaging, agonist mode; activation, % at 20 µM; actives 0.17% (n = 330,000); AID 493036;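 active = activation at or above 40% of the spot to cytoplasm intensity ratio, with at least 20 cells analyzed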;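 also: 0% = DMSO without peptide and 100% = 100 nM NTR1 peptide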
TAAR1 antagonist: human TAAR1 antagonism | Q96RJ0 | CHO RD-HGA16 TAAR1, Fluo-8 calcium fluorescence, antagonist | inhibition, % at 3 µM | actives 1.5% (n = 360,000);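 active = inhibition above a per-plate cutoff, the mean inhibition of test compounds on that plate plus 3 SD, cut at about 49% in these data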;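 also: 0% = DMSO plus EC80 beta-PEA response and 100% = DMSO alone without agonist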
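System: RD-HGA16 CHO cells with stable hTAAR1 and Gα16 | Probe or stimulus: EC80 β-phenethylamine stimulus | Dosing: 3 µM, single point | Times: Dye loading 75 min at 37 °C, then 30 min room temperature | Measured by: Fluo-8 calcium-sensitive fluorescence | Read-out basis: % inhibition of agonist calcium response | Replicates: n of 1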
OX1R HTRF confirm: OX1R (human) antagonism, HTRF confirmed. shares compounds with OX1R antag-2. OX1R-expressing cells, HTRF antagonist assay. actives 49% (n = 1,800). inhibition, % at 6.6 µM; in the data active = inhibition above about 55%;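 also: CHO cells expressing OX1R stimulated with orexin A at about EC80; 0% = agonist challenge alone and 100% = reference antagonist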
CHO-K1 HTRF: counter-screen for OX1R antagonists: effect in parental CHO-K1 cells; actives 48% (n = 1,800); shares compounds with OX1R antag-2; AID 493232; inhibition, % at 6.6 µM; HTRF counterscreen; in the data active = inhibition above about 17%;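 also: 0% = agonist challenge with vehicle and 100% = vehicle alone without agonist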
An asterisk follows results filed as active; nt = no result given.

SMILES | OX1R antag-1 | OX1R antag-2 | CHO parental Ca | TAAR1 agonist | NTR1 agonist | TAAR1 antagonist | OX1R HTRF confirm | CHO-K1 HTRF
O=C1c2cc(S(=O)(=O)NCCO)ccc2-c2ccc(S(=O)(=O)NCCO)cc21 | -3 | 79* | 1 | 2 | 1 | 6 | 61* | 64*
O=S1(=O)N[C@@H](Cc2ccccc2)COc2cc(N3CCCCC3)ccc21 | nt | nt | nt | -1 | nt | 1 | nt | nt
CCOC(=O)c1c(N)n(CCOC(=O)c2cccs2)c2nc3ccccc3nc12 | -3 | 78* | -11 | 11 | -1 | 21 | 56* | 7
Cc1c(NC(=O)C(C)OC(=O)c2sc3ccccc3c2Cl)c(=O)n(-c2ccccc2)n1C (stereo not drawn) | -21 | 7 | -21 | -1 | -1 | -17 | nt | nt
CN1CCN(c2ccccc2NC(=O)c2cccc([N+](=O)[O-])c2)CC1 | -29 | 27 | -13 | 0 | -2 | 0 | nt | nt
COc1cc(/C=N/NC(=O)c2sc3nc(C)cc(C)c3c2N)ccc1O | 26 | 100* | -11 | 8 | 0 | 34 | 98* | 25*
O=c1c2ccccc2ncn1CCOCCOc1ccc([N+](=O)[O-])cc1 | -13 | 17 | -16 | 4 | -2 | -6 | nt | nt
C/C=N/NC(=O)c1cc(Br)ccc1O | -2 | 77* | -2 | 13 | 0 | -14 | 21 | 3
CN(C)C(=O)c1ccc2c(c1[N+](=O)[O-])C(=O)c1ccccc1C2=O | -9 | 93* | -6 | 3 | 1 | -1 | 58* | 55*
Brc1ccccc1CN1CCN(Cc2c[nH]c3ccccc23)CC1 | 4 | 25 | 6 | 29 | 5 | 5 | nt | nt
O=C(NNC(=O)c1ccc([N+](=O)[O-])cc1)c1ccc(F)cc1 | 6 | 61 | 0 | 5 | 0 | -20 | nt | nt
CCN(C(=O)CSc1ncccn1)C1CCS(=O)(=O)C1 (stereo not drawn) | -15 | 8 | 0 | 1 | 0 | 0 | nt | nt
NC(=O)NCCc1ccccc1 | -17 | 11 | -1 | 3 | 1 | 3 | nt | nt
CNC(=O)COC(=O)c1ccc([N+](=O)[O-])cc1Cl | -10 | 120* | -13 | 1 | 1 | -26 | 46 | 74*
Cc1ccc(S(=O)(=O)/N=C(/Nc2ccc([N+](=O)[O-])cc2)c2ccccc2)cc1 | -12 | 10 | -17 | 0 | 6 | -21 | nt | nt
Cc1cc(C)c(NC(=O)C2CCCN2CCOC(=O)c2cccc([N+](=O)[O-])c2)c(C)c1 (stereo not drawn) | -7 | 97* | -15 | 5 | 1 | -5 | 70* | 8
O=c1/c(=C/c2ccc(O)cc2)sc2n1CCCN=2 | -2 | 47 | 9 | 0 | 1 | -9 | nt | nt
O=C(NCCN1CCOCC1)c1cc([N+](=O)[O-])cc([N+](=O)[O-])c1 | -6 | 78* | -11 | 2 | -1 | -2 | 50 | 72*
O=C(O)CCCCCNS(=O)(=O)c1cccc2c1C(=O)c1ccccc1C2=O | -5 | 138* | -7 | 1 | 4 | 3 | 55* | 86*
C[C@H](CO)N1C[C@H](C)[C@@H](CN(C)C(=O)Nc2ccc(N3CCN(C)CC3)cc2)OCc2cn(nn2)CCCC1=O | nt | nt | nt | 1 | nt | 3 | nt | nt
CC(CCN1CCN(c2ccc(F)cc2)CC1)c1ccccc1 (stereo not drawn) | -43 | 5 | -20 | 6 | 4 | -22 | nt | nt
CCCNC(=O)c1cc(S(=O)(=O)N2CCCCC2)c[nH]1 | 1 | 13 | -2 | nt | 2 | nt | nt | nt
Cc1nc2[nH]onc2c2nccc(=O)c12 | -21 | 121* | -4 | 2 | 0 | 8 | 32 | 38*
O=C(NCc1nc2ccccc2[nH]1)C1=C[C@@H](c2csc3ccccc23)C[C@@H](OCc2ccc(CO)cc2)O1 | -17 | 13 | -10 | 19 | 9 | 48 | nt | nt
